By inhibition is commonly meant the change of the read-out against control, counted positive when it falls.

Assay [1] is described as follows: inhibitors of TNFa-induced NFkB p65 translocation, primary screen, imaging, HUVEC, MLSMR starter and 10KST1 sets (AID 438;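 active = inhibition above 20% together with a positive visual image hit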;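 also: compound added about 3h40 before a 20 min TNFalpha stimulation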;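 as to inhibition: signal is the nuclear over cytoplasmic p65 intensity ratio per well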). The conditions noted are these: HUVEC TNFa-induced p65 nuclear translocation; cell count: measured here: nuclei count (cytotoxicity indicator), at 2.08 µM; inhibition: at 2 µM, stronger effect = higher value, 0% TNFa-plus-vehicle, 100% no-TNFa wells.
The nature of assay [2]: inhibitors of mutant huntingtin aggregation, primary screen, imaging, exon1htt(103Q)mCFP cells, high-content imaging (AID 483).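 Also: compound exposure lasted 3 days before fixation.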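 As to nuclei count: percent of the per-plate median nuclei count of sample wells.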 As to conditions: exon1htt(103Q)mCFP cell line, aggregate imaging, at 2 µM; inhibition of aggregation: stronger effect = higher value; nuclei count: measured here: cell count, toxicity.
Assay [3] is described as follows: inhibitors of E-selectin induction by TNFa, primary screen, imaging, HUVEC, immunofluorescence, MLSMR starter and 10KST1 sets (AID 487;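 active = visually confirmed hit in the image check and inhibition above 20%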;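 as to inhibition: signal is fraction of cell area covered by stained E-selectin grains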;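 as to nuclei count: 100% = median nuclei count of all wells on the same plate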). As to conditions: HUVEC TNFalpha-induced E-selectin immunofluorescence imaging, at 2 µM; inhibition: stronger effect = higher value; nuclei count: measured here: cell number, toxicity.
Assay [4] deals with Voltage-gated potassium channel subunit beta-2 (Rattus norvegicus) (UniProt P62483). The experiment in a line: KvBeta enzyme negative modulators, primary screen, biochemical, NADPH fluorescence (AID 622;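 active = fluorescence slope higher than the sample average by over 3 SD, cut at about -0.22 in these data, passing the limit was not always enough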;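 also: slope of raw intensity against log time taken from 70 to 1610 s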). As to conditions: recombinant KvBeta, 4-cyanobenzaldehyde reduction, at 10 µM, stronger effect = higher value.
Voltage-gated potassium channel subunit beta-2 (Rattus norvegicus), sequence (P62483 whole entry, looked up): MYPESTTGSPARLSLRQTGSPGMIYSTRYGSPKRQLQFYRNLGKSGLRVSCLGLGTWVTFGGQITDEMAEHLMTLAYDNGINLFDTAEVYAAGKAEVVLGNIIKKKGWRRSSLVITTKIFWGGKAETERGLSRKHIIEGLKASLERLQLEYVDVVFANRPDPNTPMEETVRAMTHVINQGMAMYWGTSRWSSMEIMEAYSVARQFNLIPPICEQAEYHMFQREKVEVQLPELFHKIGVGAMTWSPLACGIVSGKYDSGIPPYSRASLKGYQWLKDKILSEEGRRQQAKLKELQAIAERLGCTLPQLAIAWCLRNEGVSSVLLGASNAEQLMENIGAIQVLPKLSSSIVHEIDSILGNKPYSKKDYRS
Assay [5] shares this target. The assay can be described thus: KvBeta positive modulators, primary screen, biochemical, NADPH fluorescence (AID 623;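 active = NADPH fluorescence slope more negative than the mean of all samples by about 3 SD, 99.7% confidence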;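 also: fluorescence intensity change per second fitted from 20 to 320 s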). As to conditions: Recombinant KvBeta, NADPH fluorescence decrease slope, 10 min; at 10 µM; stronger effect = lower value.
Assay [6] addresses Muscarinic acetylcholine receptor M4 (Homo sapiens) (UniProt P08173). The experiment in a line: compounds altering M4/GIRK thallium flux, either direction, primary screen, M4 allosteric agonist project, cell-based, HEK293 M4/GIRK, BTC-AM (AID 625;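 active = fluorescence slope after compound addition differing from the mean of all tested samples at 99.7% confidence, mostly higher but some lower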;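 also: thallium influx through GIRK channels coupled to M4 in HEK293 cells with BTC-AM dye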). The conditions noted are these: at 10 µM, actives lie on both sides. The gist of the method:
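Material: M4/GIRK1/GIRK2 stable HEK293 cell line. Medium: pH 7.3 thallium assay buffer. Dosing: single compound concentration, 10 µM final. Schedule: 1 h dye loading, 2 min kinetic read. Measured by: kinetic fluorescence with BTC-AM dye. Read-out: post-addition slope, 15–24 s, of baseline-normalized fluorescence. Benchmarks: carbachol and DMSO controls.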

Assay [7] in a line: inhibitors of Sendai virus-induced IRF3 signaling, primary screen, TLR/RLR signaling modifier project, cell-based, Sendai virus stimulus, luciferase, 10K MLSCN set (AID 602276;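 active = inhibition at or above 50% at 10 µM; inactive = inhibition below 50%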;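 also: firefly luciferase from ISG56 promoter only with Renilla not read in this screen; 0% = Sendai virus plus DMSO and 100% = medium plus DMSO without virus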). As to conditions: HEK293 RL24 IRF3 luciferase reporter, at 10 µM, stronger effect = higher value.
Assay [8] in a line: inhibitors of poly I:C-induced TLR3 signaling, primary screen, cell-based, poly I:C stimulus, luciferase, 10K MLSCN set (AID 602277;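 active = inhibition of the reporter signal at or above 50%; inactive = inhibition below 50%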). The conditions noted are these: HEK293-TLR3 RL24 IRF3 luciferase reporter, at 10 µM, stronger effect = higher value. For orientation: A reporter such as luciferase makes a cellular process visible.

Activity calls are given as the source filed them.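 The calls were made as follows, unless noted: active = visual image review flags a hit and inhibition of aggregation exceeds 20%; inconclusive = visual hit but inhibition at or below 20%; inactive = no hit on visual image review.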

Muscarinic acetylcholine receptor M4 (Homo sapiens), sequence (P08173 whole entry, looked up): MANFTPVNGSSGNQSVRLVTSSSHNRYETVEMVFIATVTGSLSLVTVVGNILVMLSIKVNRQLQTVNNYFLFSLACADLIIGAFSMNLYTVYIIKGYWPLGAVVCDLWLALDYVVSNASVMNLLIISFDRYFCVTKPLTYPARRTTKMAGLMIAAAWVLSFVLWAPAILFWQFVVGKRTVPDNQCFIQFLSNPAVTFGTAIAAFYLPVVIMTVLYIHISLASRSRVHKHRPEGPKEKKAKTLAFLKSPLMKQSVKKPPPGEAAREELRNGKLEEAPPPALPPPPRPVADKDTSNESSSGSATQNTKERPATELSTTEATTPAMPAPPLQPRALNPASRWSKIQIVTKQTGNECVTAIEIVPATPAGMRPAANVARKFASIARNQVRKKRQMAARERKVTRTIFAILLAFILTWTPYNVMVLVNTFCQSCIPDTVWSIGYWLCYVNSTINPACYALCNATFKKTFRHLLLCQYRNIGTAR

In the case of `Cc1ccsc1C1C2=C(CCCC2=O)Nc2ncnn21` (centres undefined), the cell count in assay [1] worked out at 266. In addition, the inhibition in assay [1] was -3.8% (inactive); in assay [3], -2.9% (inactive); in assay [7], 12.8% (inactive); in assay [8] it was 16.1% (inactive). The inhibition of aggregation in assay [2] was 15.5% (inactive). Moreover, the nuclei count is 86.7% in assay [2] and 101% in assay [3]. In addition, the figures for the fluorescence slope in assay [4] and in assay [6] were -0.523 (inactive) and 0.00358 (inactive), respectively. Besides, the NADPH fluorescence slope in assay [5] was -0.000154 (inactive).

Consider `Cc1ccc(C(=O)Nc2ccc3c(c2)OCO3)o1`, for which the cell count in assay [1] stood at 466. Moreover, the inhibition in assay [1] is 0% (inactive); in assay [3] it was -17.5% (inactive); in assay [7], -40.3% (inactive); in assay [8], -49.6% (inactive). The inhibition of aggregation in assay [2] was -13.9% (inactive). In addition, the nuclei count is 106% in assay [2] and 121% in assay [3]. Further, the fluorescence slope in assay [4] is -0.603 (inactive); in assay [6] it was 0.00576 (inactive). In assay [5], the NADPH fluorescence slope is -2.2e-05 (inactive).

In the case of `COc1ccccc1C(O)P(=O)(OC(C)C)c1ccc(N(C)C)cc1` (centres undefined), in assay [1], the cell count is 665. Moreover, the inhibition in assay [1] is -3.9% (inactive); in assay [3], 0% (inactive); in assay [7], 7.42% (inactive); in assay [8], 11% (inactive). Moreover, the inhibition of aggregation in assay [2] is 6.1% (inactive). For the same compound, the nuclei count in assay [2] was 122%; in assay [3] it was 106%. For the same compound, the fluorescence slope in assay [4] was -0.553 (inactive); in assay [6], 0.00553 (inactive). Besides, the NADPH fluorescence slope in assay [5] was 2.2e-06 (inactive).

As for `CCN(CC)C(=O)Oc1ccccc1NC(C)=O`, the cell count in assay [1] is 366. The inhibition in assay [1] is -3.9% (inactive); in assay [3] it was -63.5% (inactive); in assay [7] it was 20.6% (inactive); in assay [8] it was 13.2% (inactive). For the same compound, the inhibition of aggregation in assay [2] is 17.2% (inactive). Moreover, the values for the nuclei count in assay [2] and in assay [3] were 85.8% and 121%, respectively. In addition, the fluorescence slope is -0.221 (inactive) in assay [4] and 0.00764 (inactive) in assay [6]. For the same compound, in assay [5], the NADPH fluorescence slope was 2.5e-07 (inactive).

As for `CCCc1nc2ccccc2c(=O)n1NC(=O)c1c(O)c2cccc3c2n(c1=O)CCC3`, in assay [1], the cell count is 554. Besides, the inhibition in assay [1] was -15.1% (inactive); in assay [3] it was -150% (inactive); in assay [7], 7.44% (inactive); in assay [8] it was 6.93% (inactive). Also, the inhibition of aggregation in assay [2] is -12.2% (inactive). Besides, the nuclei count in assay [2] was 92%; in assay [3], 120%. The fluorescence slope in assay [4] was -0.391 (inactive); in assay [6], 0.00863 (inactive). For the same compound, the NADPH fluorescence slope in assay [5] is -0.000105 (inactive).

Regarding `CN1CCCc2cc(C#N)c(=O)[nH]c21`, the cell count in assay [1] was found to be 492. In addition, the inhibition in assay [1] is -9.7% (inactive); in assay [3], 3.9% (inactive); in assay [7], 11.5% (inactive); in assay [8], 14% (inactive). Moreover, in assay [2], the inhibition of aggregation was -0.4% (inactive). Also, the nuclei count worked out at 108% in assay [2] and 85% in assay [3]. The fluorescence slope in assay [4] is -0.117 (active); in assay [6], 0.00776 (inactive). Moreover, in assay [5], the NADPH fluorescence slope was 1e-05 (inactive).

With `CCC(Oc1ccc2ccccc2c1)C(=O)O` (centres undefined), the cell count in assay [1] stood at 666. The inhibition in assay [1] was -4% (inactive); in assay [3], -39.6% (inactive); in assay [7] it was -9.77% (inactive); in assay [8] it was -32.2% (inactive). Moreover, in assay [2], the inhibition of aggregation is -46.2% (inactive). Besides, the figures for the nuclei count in assay [2] and in assay [3] were 129% and 137%, respectively. In addition, the results for the fluorescence slope in assay [4] and in assay [6] were -0.489 (inactive) and 0.00595 (inactive), respectively. Moreover, in assay [5], the NADPH fluorescence slope was 6e-05 (inactive).

Regarding `N#Cc1cc2sc3nnc(-c4ccncc4)n3c2cc1C#N`, the cell count in assay [1] is 728. Further, the inhibition is 10.9% (inactive) in assay [1], 22.9% (inactive) in assay [3], 5.55% (inactive) in assay [7] and -16.8% (inactive) in assay [8]. Further, the inhibition of aggregation in assay [2] was -17.6% (inactive). In addition, the nuclei count was determined as 49.6% in assay [2] and 77.1% in assay [3]. Moreover, the fluorescence slope in assay [4] was -0.529 (inactive); in assay [6], 0.0043 (inactive). For the same compound, in assay [5], the NADPH fluorescence slope was 1.4e-05 (inactive).

Take `CCC(C)NC(=O)C1CCCN(S(=O)(=O)c2ccc(-n3cnnn3)cc2)C1` (centres undefined): in assay [1], the cell count turned out to be 518. Moreover, the inhibition in assay [1] was -5.4% (inactive); in assay [3], -9.5% (inactive); in assay [7], -2.34% (inactive); in assay [8], -2.75% (inactive). Also, the inhibition of aggregation in assay [2] is 13.6% (inactive). In addition, the results for the nuclei count in assay [2] and in assay [3] were 104% and 108%, respectively. Further, the values for the fluorescence slope in assay [4] and in assay [6] were -0.279 (inactive) and 0.00556 (inactive), respectively. Moreover, in assay [5], the NADPH fluorescence slope is 8.9e-07 (inactive).

With `CC(C)OP(=O)(c1ccc(N(C)C)cc1)C(O)c1ccccc1F` (centres undefined), in assay [1], the cell count stood at 720. The inhibition in assay [1] was -7.2% (inactive); in assay [3], -14.7% (inactive); in assay [7], 11.8% (inactive); in assay [8], 22.5% (inactive). Also, the inhibition of aggregation in assay [2] is 12.5% (inactive). Besides, the nuclei count in assay [2] and in assay [3] was 117% each time. For the same compound, the fluorescence slope in assay [4] is -0.541 (inactive); in assay [6], 0.00489 (inactive). The NADPH fluorescence slope in assay [5] was -5.1e-05 (inactive).

With `COc1ccc(CN(C(=O)c2ccccc2OC)C2CCS(=O)(=O)C2)cc1` (centres undefined), the cell count in assay [1] turned out to be 452. The inhibition was 2.2% (inactive) in assay [1], 13.1% (inactive) in assay [3], 14.2% (inactive) in assay [7] and 23.7% (inactive) in assay [8]. In addition, the inhibition of aggregation in assay [2] was 23% (inactive). Further, the nuclei count in assay [2] is 75%; in assay [3], 109%. The fluorescence slope was -0.58 (inactive) in assay [4] and 0.00303 (inactive) in assay [6]. Moreover, the NADPH fluorescence slope in assay [5] is -7.5e-05 (inactive).

`CCc1ccc2c(CN(CC)Cc3nc4ccccc4c(=O)[nH]3)cc(=O)oc2c1`: the cell count in assay [1] came to 530. The inhibition in assay [1] was 1.4% (inactive); in assay [3], -23.3% (inactive); in assay [7], 17.1% (inactive); in assay [8] it was 26.9% (inactive). Further, in assay [2], the inhibition of aggregation is 2% (inactive). Further, the nuclei count amounted to 114% in assay [2] and 107% in assay [3]. Further, the fluorescence slope is -0.57 (inactive) in assay [4] and 0.00486 (inactive) in assay [6]. In addition, the NADPH fluorescence slope in assay [5] is 5.5e-06 (inactive).

As to `CCOC(=O)C(C)On1c(SC(C)C(=O)OCC)nc2ccccc2c1=O` (centres undefined), in assay [1], the cell count is 808. For the same compound, the inhibition in assay [1] is -3.9% (inactive); in assay [3], -57.6% (inactive); in assay [7] it was 20% (inactive); in assay [8], 20% (inactive). The inhibition of aggregation in assay [2] is 10.3% (inactive). Further, the figures for the nuclei count in assay [2] and in assay [3] were 103% and 107%, respectively. The fluorescence slope is -0.582 (inactive) in assay [4] and 0.0065 (inactive) in assay [6]. Besides, the NADPH fluorescence slope in assay [5] was -5.7e-05 (inactive).

As to `O=C1CCCC2=C1C(c1ccsc1)CC(=O)N2c1ccccc1` (centres undefined), in assay [1], the cell count came to 550. The inhibition in assay [1] is -11.1% (inactive); in assay [3] it was -88.5% (inactive); in assay [7] it was 15.9% (inactive); in assay [8], 19.3% (inactive). Further, the inhibition of aggregation in assay [2] was -6.3% (inactive). Also, the results for the nuclei count in assay [2] and in assay [3] were 100% and 95.1%, respectively. Further, the values for the fluorescence slope in assay [4] and in assay [6] were -0.422 (inactive) and 0.00622 (inactive), respectively. Besides, the NADPH fluorescence slope in assay [5] is -0.000362 (inactive).

For the origin of these results see PubChem BioAssay.
